Bioassay records from PubChem.
HTRA1 inhibitor = inhibitors of human serine peptidase HTRA1. inhibition, % at 5.96 µM. recombinant HTRA1, FP-rhodamine activity-based probe, fluorescence polarization. hit rate 0.5% among 340,000. AID 504803. Q92743; in the data active = inhibition above about 36%;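 also: 0% = enzyme with DMSO and 100% = wells lacking enzyme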
mABHD4 FP = ABHD4 (mouse) inhibition, primary FP screen; purified mABHD4, FP-Rh probe fluorescence polarization; inhibition, % at 8.92 µM; hit rate 0.54% among 370,000; AID 720543;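 active = inhibition exceeding the mean over every tested compound plus 3 SD, cut at about 30% in these data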;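 also: 0% = plate median of compound wells and 100% = S159A mutant with DMSO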
Target sequence (Q8VD66 whole entry, looked up): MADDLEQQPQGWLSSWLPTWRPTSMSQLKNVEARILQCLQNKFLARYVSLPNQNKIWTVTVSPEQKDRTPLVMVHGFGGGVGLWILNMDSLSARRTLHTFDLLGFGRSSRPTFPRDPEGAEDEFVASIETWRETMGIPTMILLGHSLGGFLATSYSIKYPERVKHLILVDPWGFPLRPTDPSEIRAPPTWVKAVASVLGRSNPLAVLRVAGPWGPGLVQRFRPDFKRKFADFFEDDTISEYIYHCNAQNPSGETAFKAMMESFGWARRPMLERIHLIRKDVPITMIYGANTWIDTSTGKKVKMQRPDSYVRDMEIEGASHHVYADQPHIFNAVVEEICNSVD
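Assay system: Wild-type mouse ABHD4 protein | Medium: HEPES pH 7.0 buffer, 150 mM NaCl, 0.01% Pluronic F-127 | Incubation: Enzyme–compound pre-incubation 45 min, then probe 60 min, both 25 °C | Technique: Fluorescence polarization with parallel and perpendicular emission, 525/598 nm | Evaluation: % inhibition of FP-Rh probe binding versus controls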
pPAFAH inh = pPAFAH (human) enzyme inhibition | Q13093 | recombinant pPAFAH, FP-rhodamine probe fluorescence polarization | inhibition, % at 3.39 µM | hit rate 1.5% among 330,000 | AID 463082;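 active = inhibition above the mean inhibition across the screen plus 3 SD, cut at about 25% in these data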;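 also: inhibitors block binding of the rhodamine activity-based probe so polarization drops; 0% = enzyme with DMSO and 100% = wells lacking pPAFAH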
TCR CD3 inh = inhibitors of human TCR-CD3 interaction; AID 651800; inhibition, % at 9.4 µM; hit rate 0.37% among 360,000; TAMRA-labeled TCR probe fluorescence, biochemical; in the data active = inhibition above about 19%;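 also: recombinant mutant TCR 2C K166C tagged with TAMRA read by polarization; 0% = receptor in buffer alone and 100% = receptor with positive control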
SIAE primary = human SIAE inhibition, primary screen. Q9HAT2. SIAE FP-Rh probe binding, fluorescence polarization. inhibition, % at 9.66 µM. hit rate 0.69% among 370,000. AID 1053197;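 active = inhibition above a cutoff: mean of compounds within the control limits plus 3 SD of those, cut at about 17% in these data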;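 also: 0% = plate median of compound wells and 100% = probe without SIAE protein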
Numbers without * were called inactive; / = no result given; + = active, no number. This is a sample that favours compounds with a hit; in the whole collection about 2.3% have one here.

SMILES	HTRA1 inhibitor	mABHD4 FP	pPAFAH inh	TCR CD3 inh	SIAE primary
CCC(C)c1ccc(C2C3=C(Nc4nc(N)[nH]c(=O)c42)c2ccccc2C3=O)cc1 (stereo not drawn)	18	14	25*	-5	-1
CN1CCN(S(=O)(=O)c2cccc(C(=O)Nc3sc4c(c3-c3nc5ccccc5[nH]3)CCCC4)c2)CC1	-8	3	7	-5	25*
COC(=O)c1ccc(Nc2nnc(-c3ccc(C)c(S(=O)(=O)NCC4CCCO4)c3)c3ccccc23)cc1 (stereo not drawn)	-23	4	6	1	-10
CCC[C@H]1[C@@H](N(C)Cc2cccs2)CC[C@@]23CCCN2C(=O)CCC[C@@H]13	/	-9	/	/	-1
CCc1ccc(S(=O)(=O)Nc2ccc(-c3ccc4nnc(C)n4n3)cc2)s1	0	7	15	2	-22
CC1CCN(C(=O)COC(=O)c2ccc([N+](=O)[O-])o2)CC1	18	-3	28*	-1	-5
Cc1ccc(NS(=O)(=O)c2ccc3c(c2)oc(=O)n3C)cc1C	-9	-4	16	3	-4
O=[N+]([O-])c1ccccc1/C=C/C=N/Nc1ccc(S(=O)(=O)Nc2ccc(Cl)cc2)cc1[N+](=O)[O-]	3	14	7	-1	43*
O=C(COC(=O)CC12CC3CC(CC(C3)C1)C2)Nc1ncc(Cl)cc1Cl	-15	-3	27*	-7	-3
Cc1ccc(C(=O)N(CCc2ccccc2)Cc2ccccc2)cc1S(=O)(=O)N1CCOCC1	-14	3	/	7	-4
O=C(c1nnc(Cc2ccc(Cl)cc2)o1)N1CCc2ccccc2C1	-6	-1	30*	-2	1
O=C(CSc1nc2ccccc2n1-c1ccccc1)NCC1CCCO1 (stereo not drawn)	-10	0	28*	-3	-7
Nc1nc2c(ncn2[C@@H]2O[C@H](C(=O)N[C@H](Cc3ccccc3)C(=O)NCc3ccccc3)[C@@H](O)[C@H]2O)c(=O)[nH]1	/	2	/	0	5
COc1ccc(S[C@]2(C(=O)N3CCN(c4ncccn4)CC3)CC(=O)N(C(=O)C3CC3)[C@@H]2c2ccc(OC)cc2)cc1	/	1	/	/	-3
N#CC1=C(N)SC(N)=C(C#N)C1c1ccoc1	/	/	68*	/	/
COc1ccc2c(c1)CN1C(=O)N(CC(C)C)S(=O)(=O)CC21 (stereo not drawn)	/	-1	/	/	-3
NS(=O)(=O)c1ccc(-c2ccc(/C=N/NC(=O)c3ccccc3O)o2)cc1	8	8	4	7	2
CCOc1cc(Br)cc(/C=C2\SC(=Nc3ccccc3)NC2=O)c1O	-8	-6	25*	-11	-1
COc1cccc(N/N=C/c2cccc(Br)c2O)c1	12	7	8	0	12
CCC1=NN2C(=N)/C(=C\c3ccc(SCc4ccco4)o3)C(=O)N=C2S1	-95	-105	-9	-31	-55
CCOC(=O)c1cnc2ccc(C)cc2c1N(C)Cc1ccccc1	-30	3	25*	0	-1
O=C(Nc1nnc(SCc2ccc(F)cc2)s1)C1CC(=O)N(c2ccc3c(c2)OCCO3)C1 (stereo not drawn)	-10	10	26*	8	-5
O=C1NC(=S)SC1=Cc1ccccc1Cl	-27	-53	/	1	-12
Cc1ccc(C(=O)N/N=C/c2ccc(-c3ccc(Br)cc3[N+](=O)[O-])o2)o1	10	15	26*	9	10
COc1cccc(Nc2nc(-c3ccc(O)cc3)cs2)c1	17	18	13	-1	9
SMILES	HTRA1 inhibitor	mABHD4 FP	pPAFAH inh	TCR CD3 inh	SIAE primary
Cc1nn2cc(-c3ccccc3)nc2[nH]c1=O	4	0	0	0	22*
Cc1ccc2nc(Cl)c(/C=N/Nc3ccc(C(=O)O)cc3)cc2c1	-15	21	30*	10	-39
Cc1ccccc1NS(=O)(=O)c1ccc(C)c(C(=O)N2CCOCC2)c1	-4	-3	34*	4	-7
CS(=O)c1ccccc1O (stereo not drawn)	-1	3	4	1	2
COCCCNC(=O)C[C@H]1C[C@@]2(C(=O)OC)C(=C[C@H](C3CCCC3)O[C@@H]2C)N(Cc2cccc3ccccc23)C1=O	/	-9	/	/	-4
CC(=O)Nc1cncc(-c2cccc(C(=O)N(C)C)c2)n1	/	-1	/	0	-3
O=S(=O)(c1ccc(Cl)cc1)N1CCCC1c1nc2ccccc2s1 (stereo not drawn)	-21	-1	30*	-10	-4
COC(=O)[C@@]1(Cc2ccc(F)cc2)[C@H]2c3cc(C(=O)N4CCCC4)n(C)c3C[C@H]2CN1C(=O)c1ccccc1	/	-3	/	-10	11
CCOC(=O)c1cc(-c2cccnc2)nn1-c1ccccc1	7	8	-1	2	-3
C[C@H]1CN([C@@H](C)CO)C(=O)c2cccc(NC(=O)Nc3ccc(C(F)(F)F)cc3)c2O[C@H]1CN(C)C	11	1	30*	5	4
CCOc1ccc(NS(=O)(=O)c2ccc(-c3cnc(C4CC4)o3)cc2)cc1	-26	-7	31*	-1	-13
O=C(Cc1ccccc1)NCC1COc2ccccc2O1 (stereo not drawn)	-3	4	1	-11	-2
CCOC(=O)/C(C#N)=C1\Nc2ccccc2N=C1N(CC(C)C)CC(C)C	-11	1	4	6	8
O=C(c1ccc(Cn2c(=S)[nH]c3ccc(N4CCOCC4)cc3c2=O)cc1)N1CCN(c2ccc(F)cc2)CC1	8	2	13	4	16
COc1ccc(OC)c(/C=N/c2oc(-c3ccco3)c(-c3ccco3)c2C#N)c1	13	15	30*	-1	0
O=[N+]([O-])c1cccnc1Oc1cc(Cl)c(Cl)cc1Cl	-14	-7	/	7	-5
Cc1ccccc1-c1cc2nc(-c3ccc([N+](=O)[O-])cc3)cc(=O)n2[nH]1	-1	4	2	3	3
CC(=O)Nc1ccc(S(=O)(=O)Nc2cccc3[nH]ncc23)cc1	-2	2	10	3	10
COC(=O)[C@H](C(C)C)N(CCCc1cn(CC2CCCCC2)nn1)S(=O)(=O)c1ccc(F)cc1Br	/	-3	/	/	-4
Cc1ccccc1NS(=O)(=O)c1ccc(OCC(=O)NCc2ccccn2)cc1	-3	0	29*	7	7
CCN1CCN(c2cc(C(C)C)nc3c(-c4ccccc4)c(C)nn23)CC1	/	14	5	3	18*
CN(Cc1ccccc1)C(=O)COC(=O)COc1ccc(C#N)cc1	3	-13	33*	5	-11
COc1ccccc1/C=C/C=C1N=C(/C=C/c2ccc(Cl)cc2)OC/1=O	-21	20	30*	0	-14
OCCNc1nc(Nc2ccccc2)nc2ccccc12	3	-2	-1	1	14
Nc1[nH]c(C(=O)c2ccccc2)c(-c2cccnc2)c1C(=O)NCCc1c[nH]c2ccccc12	/	5	/	/	-2
COc1ccc(NC2c3ncccc3C(=O)N2Cc2ccccc2)c(OC)c1 (stereo not drawn)	2	7	5	-4	+
